Data published in PMC9989852 (Food and chemical toxicology : an international journal …, 2022).
“And” between values parts separate entries of the source, which are not always exact repeats. Equal values may be shown once.

Experiments:
ear pinna = assay: Skin; assay type: in vivo, B6C3F1 mice; settings: dermal, 28 days
Outline: (§1)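 Dosing was daily topical to both dorsal ears (25 μl/ear, acetone vehicle) in female B6C3F1 mice. Liver caudate lobe or half ear pinna was stored in RNAlater and homogenized in RLT buffer. RNA was isolated on RNeasy columns with DNase, and 1–2 μg was reverse-transcribed. TaqMan real-time PCR was read as 2−ΔΔCT vs vehicle, normalized to β-actin. Statistics: ANOVA/Dunnett's, or Kruskal-Wallis/Dunn's for unequal variance.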

liver = assay: Liver histopathology after 28-day dermal exposure; assay type: in vivo, B6C3F1 mice; settings: 28 days, mice affected of 5
Outline: (§2)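 Female B6C3F1 mice (5/group) received 25 μl/ear on the dorsal ear surfaces daily, with acetone as vehicle. Tissues were formalin-fixed about 24 h after the last dose: liver remainder, half spleen, right kidney and half ear pinna. Sections were paraffin-embedded, cut at 5 μm and stained with H&E. A veterinary pathologist read them per STP guideline and graded 1 (minimal) to 5 (severe) by extent.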

B6C3F1 mice [1] = assay: Serum chemistries after 28-day dermal exposure; assay type: in vivo; settings: 28 days
Outline: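 Female B6C3F1 mice received daily dorsal ear application (25 μl/ear, acetone vehicle). About 24 h after the last dose, blood was taken by cardiac puncture. Serum was separated by centrifugation and stored at −20 °C. ALKP, BUN, glucose and cholesterol were read on a Catalyst DX analyzer. Data are mean ± SE of 4–5 mice, ANOVA with Dunnett's; ALKP was also tested by linear regression (p < 0.05).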

liver (caudate) = assay: Liver gene expression; assay type: in vivo, B6C3F1 mice; settings: dermal, 28 days
Outline: as §1

B6C3F1 mice [2] = assay: Organ weights and body weight after 28-day dermal exposure; assay type: in vivo; settings: 28 days
kidney, spleen = assay: Kidney and spleen histopathology after 28-day dermal exposure; assay type: in vivo, B6C3F1 mice; settings: 1.25–5%, 28 days, data not shown
Outline: as §2

[3] = PFAS concentration in serum; assay type: in vivo, B6C3F1 mice; settings: 5%, dermal, 28 days
Outline: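 Serum came by cardiac puncture about 24 h after the final daily ear dose (25 μl/ear, acetone vehicle; female B6C3F1 mice). Samples underwent solid-phase extraction and LC/MS/MS. Short-chain analytes were quantified as linear isomer only; the legacy comparator was quantified as linear plus branched. Data are mean ± SE of 4–5 mice, one-way ANOVA with Dunnett's vs vehicle.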

[4] = system: auricular draining lymph nodes (dLNs); assay: Draining lymph node phenotyping by flow cytometry after 28-day dermal exposure; assay type: in vivo, B6C3F1 mice; settings: 28 days
Outline: (§3)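 Female B6C3F1 mice (5/group) received 25 μl/ear daily to the dorsal ears in acetone. About 24 h after the last dose, tissues went into RPMI: both auricular dLNs, half spleen and one ear pinna. Single-cell suspensions were acquired on an LSR II, with populations gated per supplemental strategy and FMO gating controls. Results are mean ± SE, n=5, by one-way ANOVA.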

spleen = assay: Spleen phenotyping by flow cytometry after 28-day dermal exposure; assay type: in vivo, B6C3F1 mice; settings: 28 days
Outline: as §3

Structure (SMILES): O=C(O)C(F)(F)C(F)(F)C(F)(F)C(F)(F)F [PFPeA, perfluoropentanoic acid]
- skin Krt10 gene expression (ear pinna; 1.25%): increased
- skin Pparγ gene expression (ear pinna; 1.25%): decreased
- skin Pparδ gene expression (ear pinna; 1.25–5%): no changes
- skin Krt10 gene expression (ear pinna; 2.5%): increased
- skin Pparγ gene expression (ear pinna; 2.5%): decreased
- skin Flg gene expression (ear pinna; 5%): increased
- skin Il6 gene expression, increase (ear pinna; 5%): 2.5 fold
- skin Krt10 gene expression (ear pinna; 5%): increased
- skin PPARα gene expression (ear pinna; 5%): decreased
- skin Pparγ gene expression (ear pinna; 5%): decreased
- skin S100a7a gene expression, increase (ear pinna; 5%): 42.5 fold
- skin Serpine1 gene expression, increase (ear pinna; 5%): 3 fold
- skin Tslp gene expression, increase (ear pinna; 5%): 3 fold
- Liver: Hypertrophy, centrilobular, hepatocyte, Mild (incidence) (liver; 1.25%): 0
- Liver: Hypertrophy, centrilobular, hepatocyte, Minimal (incidence) (liver; 1.25%): 5/ 5 and 5
- Liver: Hypertrophy, centrilobular, hepatocyte, Mild (incidence) (liver; 2.5%): 5/5 and 5
- Liver: Hypertrophy, centrilobular, hepatocyte, Minimal (incidence) (liver; 2.5%): 0
- Liver: Hypertrophy, centrilobular, hepatocyte, Mild (incidence) (liver; 5%): 5/5 and 5
- Liver: Hypertrophy, centrilobular, hepatocyte, Minimal (incidence) (liver; 5%): 0
- serum cholesterol (B6C3F1 mice [1]; 1.25%): decrease
- serum urea nitrogen (BUN), decrease (B6C3F1 mice [1]; 2.5%): 20%
- serum glucose, increase compared to vehicle control (B6C3F1 mice [1]; 5%): 30%
- serum urea nitrogen (BUN), decrease (B6C3F1 mice [1]; 5%): 22%
- serum alanine aminotransferase (ALT) (B6C3F1 mice [1]; any concentration, data not shown): No change
- liver Pltp gene expression (liver (caudate); 2.5%): increase
- liver Pparδ expression (liver (caudate); 2.5%): decreasing
- liver Serpine1 gene expression, increase (liver (caudate); 2.5%): 8 fold
- liver Acox1 gene expression (liver (caudate); 5%): increase
- liver Cd36 gene expression, increase (liver (caudate); 5%): 6.5 fold
- liver Ehhadh gene expression, increase (liver (caudate); 5%): 8.8 fold
- liver Fabp1 gene expression (liver (caudate); 5%): increased
- liver Pltp gene expression (liver (caudate); 5%): increase
- liver Pparγ expression (liver (caudate); 5%): increasing
- liver Pparδ expression (liver (caudate); 5%): decreasing
- liver Serpine1 gene expression, increase (liver (caudate); 5%): 11.3 fold
- body weight or overt signs of toxicity (B6C3F1 mice [2]; 1.25–5%): no changes
- Liver weight (% body weight), increase vs vehicle-treated mice (B6C3F1 mice [2]; 5%): 12%
- microscopic observations in the kidney or the spleen (kidney, spleen): No PFPeA, PFHxA, or PFHpA-related microscopic observations
- PFAS serum concentration vs vehicle [3]: significant increase
- dLN B-cells cell number ([4]; 1.25%): 8.67 ± 0.72 × 10^5
- dLN B-cells frequency ([4]; 1.25%): 14.18 ± 0.59%
- dLN CD4^+ cell number ([4]; 1.25%): 2.63 ± 0.27 × 10^6
- dLN CD4^+ frequency ([4]; 1.25%): 42.52 ± 0.79%
- dLN CD8^+ cell number ([4]; 1.25%): 18.60 ± 0.18 × 10^5
- dLN CD8^+ frequency ([4]; 1.25%): 30.24 ± 0.44%
- dLN CD11b+ cell number ([4]; 1.25%): 7.21 ± 1.61 × 10^4
- dLN CD11b+ frequency ([4]; 1.25%): 1.26 ± 0.29%
- dLN CD86 B-cells ([4]; 1.25%): 1140.40 ± 46.06 MFI
- dLN CD86 DCs ([4]; 1.25%): 42.60 ± 1.44 MFI x 10^2
- dLN Dendritic Cells cell number ([4]; 1.25%): 6.24 ± 0.42 × 10^4
- dLN Dendritic Cells frequency ([4]; 1.25%): 1.02 ± 0.03%
- dLN Eosinophils cell number ([4]; 1.25%): 20.90 ± 7.02 × 10^2
- dLN MHCII B-cells ([4]; 1.25%): 105.00 ± 1.83 MFI × 10^2
- dLN NK cell number ([4]; 1.25%): 3.23 ± 0.30 × 10^4
- dLN NK frequency ([4]; 1.25%): 0.53 ± 0.03%
- dLN Neutrophils cell number ([4]; 1.25%): 12.30 ± 1.75 × 10^2
- dLN Total Cellularity ([4]; 1.25%): 6.15 ± 0.57 × 10^6
- dLN B-cells cell number ([4]; 2.5%): 12.60 ± 2.36 × 10^5
- dLN B-cells frequency ([4]; 2.5%): 15.00 ± 0.92 %
- dLN CD4^+ cell number ([4]; 2.5%): 3.34 ± 0.55 × 10^6
- dLN CD4^+ frequency ([4]; 2.5%): 39.54 ± 0.62 %
- dLN CD8^+ cell number ([4]; 2.5%): 25.00 ± 3.80 × 10^5
- dLN CD8^+ frequency ([4]; 2.5%): 29.96 ± 0.86%
- dLN CD11b+ cell number ([4]; 2.5%): 17.00 ± 4.33 × 10^4
- dLN CD11b+ frequency ([4]; 2.5%): 1.92 ± 0.19%
- dLN CD86 B-cells ([4]; 2.5%): 1131.40 ± 96.26 MFI
- dLN CD86 DCs ([4]; 2.5%): 40.30 ± 1.05 MFI x 10^2
- dLN Dendritic Cells cell number ([4]; 2.5%): 10.40 ± 1.31 × 10^4
- dLN Dendritic Cells frequency ([4]; 2.5%): 1.31 ± 0.15%
- dLN Eosinophils cell number ([4]; 2.5%): 81.90 ± 15.70 × 10^2
- dLN MHCII B-cells ([4]; 2.5%): 115.00 ± 6.25 MFI × 10^2
- dLN NK cell number ([4]; 2.5%): 5.52 ± 0.71 × 10^4
- dLN NK frequency ([4]; 2.5%): 0.69 ± 0.07%
- dLN Neutrophils cell number ([4]; 2.5%): 19.10 ± 3.38 × 10^2
- dLN Total Cellularity ([4]; 2.5%): 8.45 ± 1.43 × 10^6
- dLN B-cells cell number ([4]; 5%): 17.00 ± 1.58 × 10^5
- dLN B-cells frequency ([4]; 5%): 16.22 ± 0.70 %
- dLN CD4^+ cell number ([4]; 5%): 3.99 ± 0.36 × 10^6
- dLN CD4^+ frequency ([4]; 5%): 38.02 ± 0.95 %
- dLN CD8^+ cell number ([4]; 5%): 30.20 ± 0.23 × 10^5
- dLN CD8^+ frequency ([4]; 5%): 28.88 ± 0.40%
- dLN CD11b+ cell number ([4]; 5%): 24.00 ± 3.48 × 10^4
- dLN CD11b+ frequency ([4]; 5%): 2.26 ± 0.17%
- dLN CD86 B-cells ([4]; 5%): 1188.80 ± 47.41 MFI
- dLN CD86 DCs ([4]; 5%): 36.80 ± 2.23 MFI x 10^2
- dLN Dendritic Cells cell number ([4]; 5%): 12.60 ± 1.09 × 10^4
- dLN Dendritic Cells frequency ([4]; 5%): 1.21 ± 0.08%
- dLN Eosinophils cell number ([4]; 5%): 140.00 ± 23.00 × 10^2
- dLN MHCII B-cells ([4]; 5%): 126.00 ± 6.53 MFI × 10^2
- dLN NK cell number ([4]; 5%): 7.50 ± 0.56 × 10^4
- dLN NK frequency ([4]; 5%): 0.73 ± 0.05%
- dLN Neutrophils cell number ([4]; 5%): 22.40 ± 5.58 × 10^2
- dLN Total Cellularity ([4]; 5%): 10.50 ± 0.93 × 10^6
- spleen NK cell frequency (spleen; 1.25%): increase
- spleen MFI of CD86 on B-cells (spleen; 2.5%): increase
- spleen MFI of MHCII on B-cells (spleen; 2.5%): increase
- spleen NK cell frequency (spleen; 2.5%): increase
- spleen number of CD4^+ T-cells (spleen; 2.5%): significant decrease
- spleen number of CD11b + Ly6C− cells (spleen; 2.5%): significant decrease
- spleen MFI of CD86 on B-cells (spleen; 5%): increase
- spleen MFI of MHCII on B-cells (spleen; 5%): increase
- spleen NK cell frequency (spleen; 5%): increase
